Test results: article PMC9588736 (Cell chemical biology, 2022)

Columns and labels:
HEK293T cells = experiment: Quantitative proteomics in HEK293T cells; type: cell-based; conditions: human HEK293T cells, 10 hour treatment
BRD4 [1] = target: T1, BRD4 (Homo sapiens, UniProt O60885); experiment: Immunoblot of BRD4 degradation in MM.1S cells; type: cell-based
How it was run: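 MM.1S cells were treated with test compound for 16 h (24 h in the initial screen). For rescue, cells were pretreated 2 h with 10 μM KEAP1 inhibitor, 10 μM JQ1 or 1 μM MLN4924. Lysates in RIPA were BCA-normalised, run on 4–12% gels and blotted to PVDF with IRDye secondaries. BRD4 bands were quantified relative to β-actin. Two independent experiments.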

MM.1S proteome = experiment: Multiplexed mass spectrometry-based proteomics in MM.1S cells; type: cell-based, human; conditions: 200 nM, 6 hours
How it was run: (§1)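 TMT-multiplexed LC-MS proteomics. Cells were treated with DMSO (biological triplicate) or test compound (MM.1S: 0.2 μM, 6 h; KPC: 1 μM, 8 h), harvested by centrifugation at 4 °C and lysed in 8 M urea/EPPS pH 8.5. 200 μg protein was reduced, alkylated and precipitated, digested with LysC 12 h at room temperature then trypsin 6 h at 37 °C, TMT-labelled, high-pH fractionated (96→24) and run on an Orbitrap Fusion Lumos.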

KEAP1-BRD4BD2 = KEAP1-BRD4BD2 (Homo sapiens, UniProt O60885+Q14145); experiment: KEAP1-BRD4BD2 dimerization TR-FRET assay; type: biochemical
How it was run: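 TR-FRET mix: 200 nM biotinylated human BRD4BD2, 200 nM Alexa Fluor 647-labelled human KEAP1 (residues 321–609, insect-cell expressed, SpyCatcher-labelled) and 2 nM Eu-streptavidin. Buffer was 50 mM Tris pH 8.0, 200 mM NaCl, 0.1% Pluronic F-68, 0.5% BSA and 1 mM TCEP; compound was titrated. After 15 min at room temperature, excitation was 337 nm and the 665/620 nm ratio was read over thirty 200-s cycles. Mean ± SD of ≥3 technical replicates; two independent experiments.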

BRD4 [2] = target: T1, BRD4; experiment: Immunoblot of BRD4 degradation in parental and KEAP1 knockdown OVCAR8 cells; type: cell-based
How it was run: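 OVCAR8 cells were grown in DMEM with 10% FBS. KEAP1 knockdown lines came from shRNA lentivirus made in HEK293T, used with polybrene (10 μg/mL) and selected with puromycin (1 μg/mL); knockdown was checked by Western blot. Parental and knockdown cells were treated with test compound for 16 h, then immunoblotted. BRD4 was normalised to β-actin. Two independent experiments.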

BRD4/3/2 = experiment: Immunoblot of BRD4/3/2 in MM.1S cells; type: cell-based, human; conditions: indicated time points
How it was run: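 MM.1S cells were grown in RPMI with 10% FBS at 37 °C and 5% CO2, then given DMSO or test compound for a time course. Cells were lysed in RIPA with protease and phosphatase inhibitors. BCA-equalised protein was run on 4–12% gels and transferred to PVDF. Primary antibodies ran overnight at 4 °C and IRDye secondaries 1 h at room temperature. BRD4/3/2 bands were normalised to β-actin by densitometry. Two independent experiments.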

FAK [3] = target: FAK (Mus musculus, UniProt P34152); experiment: Immunoblot of FAK degradation in KPC cells; type: cell-based
How it was run: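 Murine pancreatic KPC cells (RPMI, 10% FBS) were exposed to 500 nM or 1 μM test compound over a time course. RIPA lysates were immunoblotted, with FAK band intensity normalised to β-actin in ImageJ. Blots are representative of two independent experiments.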

KPC cells = experiment: Quantitative proteomics in KPC cells; type: cell-based, mouse; conditions: 1 μM, 8 hours
How it was run: as §1

FAK [4] = target: FAK (Homo sapiens, UniProt Q05397); experiment: Immunoblot of FAK degradation in PATU-8988T cells; type: cell-based; conditions: 0.1–5 μM, 24 h
How it was run: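 Human PATU-8988T pancreatic cells (DMEM, 10% FBS) were treated 24 h with test compound at 0.1–5 μM. FAK was assessed by immunoblot of RIPA lysates and normalised to β-actin. Two independent experiments.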

FAK (Mus musculus, UniProt P34152), sequence (P34152 whole entry): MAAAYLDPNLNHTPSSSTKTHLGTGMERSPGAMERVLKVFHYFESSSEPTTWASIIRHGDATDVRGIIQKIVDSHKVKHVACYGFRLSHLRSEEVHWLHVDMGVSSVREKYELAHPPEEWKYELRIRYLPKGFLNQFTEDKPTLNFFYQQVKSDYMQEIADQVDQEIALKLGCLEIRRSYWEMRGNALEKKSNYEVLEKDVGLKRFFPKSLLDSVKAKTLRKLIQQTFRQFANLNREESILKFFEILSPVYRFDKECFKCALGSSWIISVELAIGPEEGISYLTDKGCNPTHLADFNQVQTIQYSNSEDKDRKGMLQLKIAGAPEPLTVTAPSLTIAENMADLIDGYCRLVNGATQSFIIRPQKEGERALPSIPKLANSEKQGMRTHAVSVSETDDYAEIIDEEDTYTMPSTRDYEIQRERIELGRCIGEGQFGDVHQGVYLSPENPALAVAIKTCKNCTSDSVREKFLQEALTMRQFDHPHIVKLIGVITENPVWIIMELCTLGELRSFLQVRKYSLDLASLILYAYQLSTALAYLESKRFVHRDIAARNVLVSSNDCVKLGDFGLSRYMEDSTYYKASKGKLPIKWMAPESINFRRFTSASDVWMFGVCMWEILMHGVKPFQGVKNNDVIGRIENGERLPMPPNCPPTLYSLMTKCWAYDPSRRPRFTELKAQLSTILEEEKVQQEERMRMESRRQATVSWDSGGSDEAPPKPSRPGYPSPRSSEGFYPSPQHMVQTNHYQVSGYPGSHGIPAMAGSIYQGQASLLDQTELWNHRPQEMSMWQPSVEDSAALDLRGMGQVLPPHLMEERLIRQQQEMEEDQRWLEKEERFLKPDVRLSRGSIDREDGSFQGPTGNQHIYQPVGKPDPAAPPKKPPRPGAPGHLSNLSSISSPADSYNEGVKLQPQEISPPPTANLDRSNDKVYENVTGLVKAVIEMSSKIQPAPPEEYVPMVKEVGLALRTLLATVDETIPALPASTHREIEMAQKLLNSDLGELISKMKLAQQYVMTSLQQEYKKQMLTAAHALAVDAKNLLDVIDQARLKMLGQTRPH
FAK (Homo sapiens, UniProt Q05397), sequence (Q05397 whole entry): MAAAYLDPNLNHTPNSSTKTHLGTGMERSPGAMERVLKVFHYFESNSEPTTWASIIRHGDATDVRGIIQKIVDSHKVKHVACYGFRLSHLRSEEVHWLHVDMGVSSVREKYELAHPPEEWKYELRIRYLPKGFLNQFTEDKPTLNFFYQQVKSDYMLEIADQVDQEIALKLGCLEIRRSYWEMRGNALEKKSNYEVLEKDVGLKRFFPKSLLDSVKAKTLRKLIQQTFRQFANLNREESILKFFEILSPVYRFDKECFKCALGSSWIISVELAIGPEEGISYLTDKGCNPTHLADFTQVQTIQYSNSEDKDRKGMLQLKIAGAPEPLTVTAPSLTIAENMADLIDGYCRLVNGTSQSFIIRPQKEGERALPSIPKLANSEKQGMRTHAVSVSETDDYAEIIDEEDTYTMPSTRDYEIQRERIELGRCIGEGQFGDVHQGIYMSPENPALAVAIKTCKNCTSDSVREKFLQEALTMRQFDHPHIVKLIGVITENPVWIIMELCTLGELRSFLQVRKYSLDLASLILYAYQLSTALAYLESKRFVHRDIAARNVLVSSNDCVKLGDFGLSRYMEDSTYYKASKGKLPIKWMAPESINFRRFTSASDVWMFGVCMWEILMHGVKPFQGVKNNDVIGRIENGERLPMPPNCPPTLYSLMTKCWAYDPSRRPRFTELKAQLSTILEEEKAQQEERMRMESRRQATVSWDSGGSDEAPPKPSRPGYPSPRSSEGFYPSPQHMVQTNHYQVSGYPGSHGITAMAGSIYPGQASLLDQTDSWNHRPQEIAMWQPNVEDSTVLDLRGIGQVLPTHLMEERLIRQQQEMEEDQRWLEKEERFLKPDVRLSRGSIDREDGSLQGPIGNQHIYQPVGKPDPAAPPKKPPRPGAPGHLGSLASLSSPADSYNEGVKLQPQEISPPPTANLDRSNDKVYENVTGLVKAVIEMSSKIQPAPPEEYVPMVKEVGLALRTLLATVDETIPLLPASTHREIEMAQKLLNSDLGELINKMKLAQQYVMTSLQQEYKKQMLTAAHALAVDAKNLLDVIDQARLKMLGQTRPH
KEAP1-BRD4BD2, sequence (Q14145 321-609 limits assumed, other chains not shown): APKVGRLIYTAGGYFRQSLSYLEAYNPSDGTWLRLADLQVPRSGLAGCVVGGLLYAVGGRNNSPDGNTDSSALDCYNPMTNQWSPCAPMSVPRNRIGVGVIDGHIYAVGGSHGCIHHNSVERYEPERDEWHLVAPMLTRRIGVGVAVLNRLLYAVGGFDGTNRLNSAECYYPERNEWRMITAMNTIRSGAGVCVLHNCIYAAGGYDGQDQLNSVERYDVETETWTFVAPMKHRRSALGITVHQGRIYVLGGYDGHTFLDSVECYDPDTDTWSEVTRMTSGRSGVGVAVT

Cc1ccc(C(CC(=O)O)c2cc(OCC(=O)NCCOCCOCCN3CCN(c4ccc(Nc5ncc(Cl)c(Nc6ccccc6S(=O)(=O)C(C)C)n5)cc4)CC3)c3c(c2)nnn3C)cc1CN1CC(C)Oc2ccccc2S1(=O)=O (centres unmarked) [DGY-03–188, 3-(7-(2-((2-(2-(2-(4-(4-((5-chloro-4-((2-(isopropylsulfonyl)phenyl)amino)pyrimidin-2-yl)amino)phenyl)piperazin-1-yl)ethoxy)ethoxy)ethyl)amino)-2-oxoethoxy)-1-methyl-1H-benzo[d][1,2,3]triazol-5-yl)-3-(4-methyl-3-((4-methyl-1,1-dioxido-3,4-dihydro-2H-benzo[b][1,4,5]oxathiazepin-2-yl)methyl)phenyl)propanoic acid]
degradation across the whole proteome (HEK293T cells): did not induce any degradation across the whole proteome

COc1cc([C@@H](CC(=O)O)c2ccc(C)c(CN3C[C@@H](C)Oc4cc(CCCCCCNC(=O)C[C@@H]5N=C(c6ccc(Cl)cc6)c6c(sc(C)c6C)-n6c(C)nnc65)ccc4S3(=O)=O)c2)cc2nnn(C)c12 [DGY-06–177-pk2, (S)-3-(3-(((R)-7-(6-(2-((S)-4-(4-chlorophenyl)-2,3,9-trimethyl-6H-thieno[3,2-f][1,2,4]triazolo[4,3-a][1,4]diazepin-6-yl)acetamido)hexyl)-4-methyl-1,1-dioxido-3,4-dihydro-2H-benzo[b][1,4,5]oxathiazepin-2-yl)methyl)-4-methylphenyl)-3-(7-methoxy-1-methyl-1H-benzo[d][1,2,3]triazol-5-yl)propanoic acid]
BRD4 degradation, enantiomers compared (BRD4 [1]; MM1.S cells, 24-hour treatment at 1 μM): induced stronger degradation of BRD4 | BRD4 degradation after pre-treatment with MLN4924 (BRD4 [1]; MM.1S cells, 1 μM MLN4924 2 h prior, then 16 hrs): BRD4 degradation was blocked | BRD4 degradation after pre-treatment with excess (+)-JQ1 or KI-696 (BRD4 [1]; MM.1S cells, 10 μM JQ1 or 10 μM KEAP1 inhibitor 2 h prior, then 16 hrs): abolished | selectivity of degradation across the proteome (MM.1S proteome): BRD4 as the only significantly downregulated protein | concentration at which KEAP1-BRD4BD2 dimerization is promoted (KEAP1-BRD4BD2): approximately 100 nM | effect on BRD4 abundance (BRD4 [2]; KEAP1 knockdown (KEAP1^KD) OVCAR8 cells, 16 h): no effect on BRD4 abundance | BRD4 degradation (BRD4 [2]; OVCAR8 cells, 1 μM): induces degradation of BRD4 | concentration of maximal BRD4 degradation (BRD4 [2]; parental OVCAR8 cells, 16 hours): 1 µM | degradation of BRD4 versus BRD2 and BRD3 by immunoblotting (BRD4/3/2): preferentially induces BRD4 degradation while largely sparing BRD2&3

COc1cc([C@@H](CC(=O)O)c2ccc(C)c(CN3C[C@@H](C)Oc4cc(CCCN5CCN(c6ccc(Nc7ncc(Cl)c(Nc8ccccc8S(=O)(=O)C(C)C)n7)cc6)CC5)ccc4S3(=O)=O)c2)cc2nnn(C)c12 [NJH-04–098, (S)-3-(3-(((R)-7-(3-(4-(4-((5-chloro-4-((2-(isopropylsulfonyl)phenyl)amino)pyrimidin-2-yl)amino)phenyl)piperazin-1-yl)propyl)-4-methyl-1,1-dioxido-3,4-dihydro-2H-benzo[b][1,4,5]oxathiazepin-2-yl)methyl)-4-methylphenyl)-3-(7-methoxy-1-methyl-1H-benzo[d][1,2,3]triazol-5-yl)propanoic acid]
time of maximal FAK degradation (FAK [3]; 500 nM): 24 h | time of maximal FAK degradation (FAK [3]; 1 μM): 8 h | proteins downregulated across the proteome (KPC cells): only FAK (PTK2) was significantly downregulated across the proteome | FAK degradation (FAK [4]): did not observe degradation of FAK
